“And” between values parts separate entries of the source, which are not always exact repeats. Identical values can stand only once. Like-named read-outs stand apart in the source and are kept apart here.
Legend:
[1] = Mass balance study, single oral dose of [14C]-pexidartinib 400 mg; format: in vivo, human; conditions: for Percent of Radioactive Dose, feces: pooled feces
Procedure, shortened: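 Eight healthy men, 19–55 y, BMI 19–32 kg/m2. Single oral 400 mg (150 μCi) 14C suspension with ~50 mL water after ≥8 h fast, fasting ≥4 h after dosing. Confined ≥168 h; urine and feces collected up to 240 h. Total radioactivity by scintillation counting. Parent in plasma by validated LC-MS/MS. Radio-LC-MS profiling of metabolites. Noncompartmental PK.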

[2] = format: in vivo, human; conditions: for half-life / Cmax: human, plasma; for half-life: oral; for Cmax: po; for dose-normalized AUCinf, geometric LS mean / dose-normalized AUClast, geometric LS mean / dose-normalized Cmax, geometric LS mean: ANOVA
Procedure, shortened: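 Healthy adults of both sexes, 18–60 y, BMI 18–30 kg/m2. Randomized three-period crossover (sequences ABC/BCA/CAB), with a single fasted oral dose and 240 mL water on day 1 of each period and a 10-day washout. Plasma sampled 0.5–144 h postdose and analysed by validated LC-MS/MS. Noncompartmental PK. Mixed-effects ANOVA on dose-normalized ln Cmax/AUC versus the 400 mg reference. Power model: 90% CI of slope against the 80–120% interval.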

rCYP3A4 = rCYP3A4 (Homo sapiens, UniProt P08684); experiment: In vitro metabolic enzyme identification, recombinant human CYP incubation; format: in vitro ADME; conditions: 1 μM pexidartinib, NADPH, 37°C, 30 minutes
Chain of rCYP3A4 (P08684 whole entry): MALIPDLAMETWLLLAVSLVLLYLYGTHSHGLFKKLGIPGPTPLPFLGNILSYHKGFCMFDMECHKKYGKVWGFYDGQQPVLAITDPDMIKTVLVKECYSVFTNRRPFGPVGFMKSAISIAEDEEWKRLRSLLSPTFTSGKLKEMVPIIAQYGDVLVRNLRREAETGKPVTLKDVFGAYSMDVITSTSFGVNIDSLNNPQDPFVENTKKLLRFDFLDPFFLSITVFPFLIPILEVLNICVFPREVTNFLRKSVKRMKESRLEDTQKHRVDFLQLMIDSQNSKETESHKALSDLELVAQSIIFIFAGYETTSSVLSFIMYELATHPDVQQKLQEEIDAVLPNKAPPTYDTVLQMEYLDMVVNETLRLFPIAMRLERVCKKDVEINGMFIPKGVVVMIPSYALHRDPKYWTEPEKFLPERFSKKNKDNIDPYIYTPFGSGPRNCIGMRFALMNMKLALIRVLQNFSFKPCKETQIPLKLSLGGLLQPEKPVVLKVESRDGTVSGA
Procedure, shortened: (§1)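 1 μM test compound incubated with a panel of recombinant human CYPs (1A2, 2B6, 2C8, 2C9, 2C19, 2D6, 3A4, 3A5) plus NADPH at 37°C for 30 minutes. Parent loss measured by LC-MS/MS.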

rCYP3A5 = rCYP3A5 (Homo sapiens, UniProt P20815); experiment: as above; format: in vitro ADME; conditions: 1 μM pexidartinib, NADPH, 37°C, 30 minutes
Chain of rCYP3A5 (P20815 whole entry): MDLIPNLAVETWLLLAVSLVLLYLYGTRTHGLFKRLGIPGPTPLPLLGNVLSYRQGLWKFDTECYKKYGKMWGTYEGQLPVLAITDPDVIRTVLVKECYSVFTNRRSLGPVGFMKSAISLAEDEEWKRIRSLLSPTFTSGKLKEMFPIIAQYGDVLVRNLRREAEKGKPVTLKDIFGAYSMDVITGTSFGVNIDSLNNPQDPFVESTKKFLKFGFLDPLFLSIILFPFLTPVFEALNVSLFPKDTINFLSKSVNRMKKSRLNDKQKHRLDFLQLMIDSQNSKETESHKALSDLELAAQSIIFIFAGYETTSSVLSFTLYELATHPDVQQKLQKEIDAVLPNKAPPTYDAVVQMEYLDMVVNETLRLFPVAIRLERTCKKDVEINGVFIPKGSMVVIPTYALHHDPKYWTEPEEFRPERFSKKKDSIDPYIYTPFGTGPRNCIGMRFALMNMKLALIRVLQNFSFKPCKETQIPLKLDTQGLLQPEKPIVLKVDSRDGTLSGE
Procedure, shortened: as §1

cytochrome P450 (CYP) 3A = conditions: previous pharmacokinetic analyses ref 4; cited from earlier work
CYP2C9 = conditions: previous pharmacokinetic analyses ref 4; cited from earlier work
[3] = following oral administration; background statement, no reference given; cited from earlier work
[4] = male, human, plasma, po, 400 mg
[5] = single oral [14C]-pexidartinib 400 mg
[6] = single oral [14C]-pexidartinib 400 mg, N = 8, median (range)
[7] = across all three dose levels, 90%CI
[8] = dose-proportionality study, 18 subjects
[9] = pexidartinib 200 mg vs 400 mg (400 mg reference)
[10] = pexidartinib 400 mg vs 600 mg (400 mg reference)

FC(F)(F)c1ccc(CNc2ccc(Cc3c[nH]c4ncc(Cl)cc34)cn2)cn1 [Pexidartinib]
time of peak pexidartinib and total radioactivity ([1]; after the oral dose, pexidartinib and total radioactivity together): 1.75 to 2.0 h
severity of TEAEs ([1]; all events, mass balance study): mild (grade 1)
oral bioavailability ([1]; inferred from 44% of dose excreted unchanged in feces): moderate
Cmax [1, 4]: 2920 ng/mL
Tmax [1, 4]: 1.75 h
half-life [1, 4]: 1720 min
AUC(0-t) ([1]; male, human, plasma, po, 400 mg, AUClast, pexidartinib in plasma, single oral [14C]-pexidartinib 400 mg, N = 8, mean (CV%)): 60400 ng·h/mL
TEAE deemed by the investigator to be related to pexidartinib treatment ([1]; mass balance study): Diarrhea
TEAE leading to death, serious adverse event, or discontinuation ([1]; mass balance study, 8 subjects): No subject
number of TEAEs ([1]; mass balance study, 8 subjects): four
administered radioactivity recovered in the feces ([1]; over 240 hours, single oral [14C]-pexidartinib 400 mg): 64.8%
administered radioactivity recovered in the urine ([1]; over 240 hours, single oral [14C]-pexidartinib 400 mg, listed as [^14C]‐pexidartinib): 27.4%
administered radioactivity recovered in the urine ([1]; over 240 hours, single oral [14C]-pexidartinib 400 mg, listed as pexidartinib): > 20%
share of total radioactivity in the plasma ([1]; plasma, single oral [14C]-pexidartinib 400 mg): 34.9%
Percent of Radioactive Dose, feces [1, 5]: 44%
Percent of Radioactive Dose, feces ([1]; single oral [14C]-pexidartinib 400 mg, listed as pexidartinib): 44.0%
Percent of Radioactive Dose, urine ([1]; pooled urine, single oral [14C]-pexidartinib 400 mg): no detectable
AUC0-24 of total plasma radioactivity relative to plasma pexidartinib [1, 5]: approximately 2 fold
AUClast of total radioactivity in plasma relative to pexidartinib in plasma [1, 5]: 3 fold
Cmax of total plasma radioactivity relative to plasma pexidartinib [1, 5]: approximately 2 fold
Tmax, total radioactivity in plasma [1, 6]: 2.0 (1.5, 3.0) h
Tmax, total radioactivity in whole blood [1, 6]: 2.0 (1.5, 3.0) h
dose proportionality by power model ([2]; 200-600 mg, 90%CIs overlapped the 0.80-1.20 acceptance interval): inconclusive
slope estimate for AUClast versus dose (power model) [2, 7]: 0.85 (90%CI 0.77, 0.92)
slope estimate for Cmax versus dose (power model) [2, 7]: 0.83 (90%CI 0.74, 0.91) and 0.83 (90%CI, 0.74, 0.91)
severity of TEAEs ([2]; all TEAEs, dose-proportionality study): grade 1
TEAE leading to death, serious adverse event, or discontinuation [2, 8]: No subject
subjects who experienced TEAEs [2, 8]: four
half-life [2]: 1490 to 1600 min
half-life ([2]; 600 mg): 1490 min
Cmax ([2]; 200 mg): 2490 ng/mL
Cmax ([2]; 400 mg): 4660 ng/mL
Cmax ([2]; 600 mg): 6030 ng/mL
dose-normalized AUCinf, geometric LS mean ratio (90%CI) [2, 9]: 101.3 (93.5, 109.7) %
dose-normalized AUClast, geometric LS mean ratio (90%CI) [2, 9]: 101.3 (93.5, 109.8) %
dose-normalized Cmax, geometric LS mean ratio (90%CI) [2, 9]: 105.9 (96.8, 115.8) %
dose-normalized AUCinf, geometric LS mean ([2]; pexidartinib 200 mg, n = 18): 209.4 ng·h/mL/mg
dose-normalized AUClast, geometric LS mean ([2]; pexidartinib 200 mg, n = 18): 204.1 ng·h/mL/mg
dose-normalized Cmax, geometric LS mean ([2]; pexidartinib 200 mg, n = 18): 11.7 ng/mL • mg
t1/2, pexidartinib in plasma ([2]; pexidartinib 200 mg, n = 18, mean (SD)): 25.5 (5.2) h
dose-normalized AUCinf, geometric LS mean ratio (90%CI) [2, 10]: 83.7 (77.3, 90.7) %
dose-normalized AUClast, geometric LS mean ratio (90%CI) [2, 10]: 84.1 (77.6, 91.2) %
dose-normalized Cmax, geometric LS mean ratio (90%CI) [2, 10]: 86.3 (79.0, 94.4) %
dose-normalized AUCinf, geometric LS mean ([2]; pexidartinib 400 mg, n = 18): 206.8 ng·h/mL/mg
dose-normalized AUClast, geometric LS mean ([2]; pexidartinib 400 mg, n = 18): 201.4 ng·h/mL/mg
dose-normalized Cmax, geometric LS mean ([2]; pexidartinib 400 mg, n = 18): 11.0 ng/mL • mg
dose-normalized AUCinf, geometric LS mean ([2]; pexidartinib 600 mg, n = 18): 173.2 ng·h/mL/mg
dose-normalized AUClast, geometric LS mean ([2]; pexidartinib 600 mg, n = 18): 169.4 ng·h/mL/mg
dose-normalized Cmax, geometric LS mean ([2]; pexidartinib 600 mg, n = 18): 9.5 ng/mL • mg
substrate loss (rCYP3A4): 100 % loss
substrate loss (rCYP3A5): 100 % loss
effect on CYP3A (cytochrome P450 (CYP) 3A): moderate inducer
effect on CYP2C9 (CYP2C9): weak inhibitor
time of maximum plasma concentrations [3]: approximately 2.5 hours

— PMC10099993 (Clinical Pharmacology in Drug Development, 2022)
